Calls of active or inactive are those of the source. No cut-off for these calls is given here. Where a SMILES comes first, the peptide text is derived from it.
Tests used:
Furin [1] = target: T1, Furin (Homo sapiens, UniProt P09958); test: Inhibition of recombinant soluble human furin using pyroGlu-Arg-Thr-Lys-Arg-methyl-coumaryl-7-amide as substrate measured after 1 hr
Procedure, shortened: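 Soluble human recombinant furin was tested in a competitive kinetic assay. Ki is reported as the mean ± SD of at least two independent experiments.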

Furin [2] = target: T1, Furin; test: Potency index, ratio of CF1 Ki to test compound Ki for recombinant soluble human furin using pyroGlu-Arg-Thr-Lys-Arg-methyl-coumaryl-7-amide as substrate measured after 1 hr
[3] = Half life in CD1 mouse plasma by LC-MS/MS analysis; assay type: ADME, cell-free; details: for half-life: CD1, mouse
Procedure, shortened: (§1)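 Peptide incubated ex vivo in mouse plasma at 37 °C and sampled at several time points, using the ng/mL concentration range. Intact peptide quantified by high-resolution mass spectrometry and expressed as percentage remaining; t1/2 derived from the time course. Each time point run in triplicate; mean and mean ± SD reported.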

[4] = Stability of the compound in CD1 mouse plasma assessed as intact compound remaining measured after 2 mins by LC-MS/MS analysis; assay type: ADME, cell-free; details: read-out: Stabilty; procedure, shortened: as §1
[5] = target: Proprotein convertase subtilisin/kexin type 5 (Homo sapiens) (UniProt Q92824); test: Inhibition of recombinant soluble human PC5 using pyroGlu-Arg-Thr-Lys-Arg-methyl-coumaryl-7-amide as substrate measured after 1 hr
[6] = target: T2, Proprotein convertase subtilisin/kexin type 6 (Homo sapiens) (UniProt P29122); test: Inhibition of recombinant soluble human PACE4 using pyroGlu-Arg-Thr-Lys-Arg-methyl-coumaryl-7-amide as substrate measured after 1 hr
T2 sequence (whole entry): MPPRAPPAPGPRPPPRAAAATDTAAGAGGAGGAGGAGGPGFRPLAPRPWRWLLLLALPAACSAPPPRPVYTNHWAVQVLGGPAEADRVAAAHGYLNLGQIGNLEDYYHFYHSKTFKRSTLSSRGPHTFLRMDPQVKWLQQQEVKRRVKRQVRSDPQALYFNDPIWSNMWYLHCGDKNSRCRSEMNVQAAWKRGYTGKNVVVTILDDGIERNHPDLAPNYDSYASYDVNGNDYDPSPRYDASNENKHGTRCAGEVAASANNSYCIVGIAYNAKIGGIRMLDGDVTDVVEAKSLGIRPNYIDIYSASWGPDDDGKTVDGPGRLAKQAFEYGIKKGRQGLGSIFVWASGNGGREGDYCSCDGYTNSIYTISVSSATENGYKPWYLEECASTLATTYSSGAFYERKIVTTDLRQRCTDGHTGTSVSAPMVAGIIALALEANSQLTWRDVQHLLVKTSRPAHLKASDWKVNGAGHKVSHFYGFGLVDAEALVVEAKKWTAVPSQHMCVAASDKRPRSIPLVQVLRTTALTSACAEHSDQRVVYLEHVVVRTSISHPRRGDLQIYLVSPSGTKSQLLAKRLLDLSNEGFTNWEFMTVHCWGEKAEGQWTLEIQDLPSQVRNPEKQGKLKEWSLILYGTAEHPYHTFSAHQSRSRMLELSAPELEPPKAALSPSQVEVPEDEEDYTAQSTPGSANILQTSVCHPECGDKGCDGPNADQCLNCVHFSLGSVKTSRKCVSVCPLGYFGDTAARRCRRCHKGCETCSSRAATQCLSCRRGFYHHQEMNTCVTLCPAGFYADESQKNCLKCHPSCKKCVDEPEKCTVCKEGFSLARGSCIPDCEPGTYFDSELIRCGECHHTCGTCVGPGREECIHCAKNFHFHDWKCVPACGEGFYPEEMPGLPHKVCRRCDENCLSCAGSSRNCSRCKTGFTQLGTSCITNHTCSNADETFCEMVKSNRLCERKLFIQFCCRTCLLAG

[7] = target: T3, Proprotein convertase subtilisin/kexin type 7 (Homo sapiens) (UniProt Q16549); test: Inhibition of recombinant soluble human PC7 using pyroGlu-Arg-Thr-Lys-Arg-methyl-coumaryl-7-amide as substrate measured after 1 hr
T3 sequence (whole entry): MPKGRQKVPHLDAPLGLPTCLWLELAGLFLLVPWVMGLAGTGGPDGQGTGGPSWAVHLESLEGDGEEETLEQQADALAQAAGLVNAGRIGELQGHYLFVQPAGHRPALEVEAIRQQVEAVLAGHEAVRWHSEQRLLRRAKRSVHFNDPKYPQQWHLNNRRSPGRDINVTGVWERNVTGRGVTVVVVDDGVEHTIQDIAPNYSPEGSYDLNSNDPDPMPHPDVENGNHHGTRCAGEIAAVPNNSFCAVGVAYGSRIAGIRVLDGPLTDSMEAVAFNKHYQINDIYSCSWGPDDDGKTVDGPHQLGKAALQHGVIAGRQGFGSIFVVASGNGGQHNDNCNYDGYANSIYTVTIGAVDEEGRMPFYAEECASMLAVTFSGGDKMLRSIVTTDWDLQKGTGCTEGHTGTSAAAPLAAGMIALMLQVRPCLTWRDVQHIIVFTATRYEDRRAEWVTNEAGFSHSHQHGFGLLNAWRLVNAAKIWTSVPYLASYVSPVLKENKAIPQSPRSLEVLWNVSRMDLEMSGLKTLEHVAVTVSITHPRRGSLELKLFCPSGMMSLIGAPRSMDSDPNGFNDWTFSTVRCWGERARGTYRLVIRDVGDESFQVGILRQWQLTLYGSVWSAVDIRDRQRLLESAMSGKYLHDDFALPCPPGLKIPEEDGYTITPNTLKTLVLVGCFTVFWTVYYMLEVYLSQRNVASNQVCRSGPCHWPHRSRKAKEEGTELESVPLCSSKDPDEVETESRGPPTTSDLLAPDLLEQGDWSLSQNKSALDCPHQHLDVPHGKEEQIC

Chain of Proprotein convertase subtilisin/kexin type 5 (Homo sapiens) (Q92824 whole entry): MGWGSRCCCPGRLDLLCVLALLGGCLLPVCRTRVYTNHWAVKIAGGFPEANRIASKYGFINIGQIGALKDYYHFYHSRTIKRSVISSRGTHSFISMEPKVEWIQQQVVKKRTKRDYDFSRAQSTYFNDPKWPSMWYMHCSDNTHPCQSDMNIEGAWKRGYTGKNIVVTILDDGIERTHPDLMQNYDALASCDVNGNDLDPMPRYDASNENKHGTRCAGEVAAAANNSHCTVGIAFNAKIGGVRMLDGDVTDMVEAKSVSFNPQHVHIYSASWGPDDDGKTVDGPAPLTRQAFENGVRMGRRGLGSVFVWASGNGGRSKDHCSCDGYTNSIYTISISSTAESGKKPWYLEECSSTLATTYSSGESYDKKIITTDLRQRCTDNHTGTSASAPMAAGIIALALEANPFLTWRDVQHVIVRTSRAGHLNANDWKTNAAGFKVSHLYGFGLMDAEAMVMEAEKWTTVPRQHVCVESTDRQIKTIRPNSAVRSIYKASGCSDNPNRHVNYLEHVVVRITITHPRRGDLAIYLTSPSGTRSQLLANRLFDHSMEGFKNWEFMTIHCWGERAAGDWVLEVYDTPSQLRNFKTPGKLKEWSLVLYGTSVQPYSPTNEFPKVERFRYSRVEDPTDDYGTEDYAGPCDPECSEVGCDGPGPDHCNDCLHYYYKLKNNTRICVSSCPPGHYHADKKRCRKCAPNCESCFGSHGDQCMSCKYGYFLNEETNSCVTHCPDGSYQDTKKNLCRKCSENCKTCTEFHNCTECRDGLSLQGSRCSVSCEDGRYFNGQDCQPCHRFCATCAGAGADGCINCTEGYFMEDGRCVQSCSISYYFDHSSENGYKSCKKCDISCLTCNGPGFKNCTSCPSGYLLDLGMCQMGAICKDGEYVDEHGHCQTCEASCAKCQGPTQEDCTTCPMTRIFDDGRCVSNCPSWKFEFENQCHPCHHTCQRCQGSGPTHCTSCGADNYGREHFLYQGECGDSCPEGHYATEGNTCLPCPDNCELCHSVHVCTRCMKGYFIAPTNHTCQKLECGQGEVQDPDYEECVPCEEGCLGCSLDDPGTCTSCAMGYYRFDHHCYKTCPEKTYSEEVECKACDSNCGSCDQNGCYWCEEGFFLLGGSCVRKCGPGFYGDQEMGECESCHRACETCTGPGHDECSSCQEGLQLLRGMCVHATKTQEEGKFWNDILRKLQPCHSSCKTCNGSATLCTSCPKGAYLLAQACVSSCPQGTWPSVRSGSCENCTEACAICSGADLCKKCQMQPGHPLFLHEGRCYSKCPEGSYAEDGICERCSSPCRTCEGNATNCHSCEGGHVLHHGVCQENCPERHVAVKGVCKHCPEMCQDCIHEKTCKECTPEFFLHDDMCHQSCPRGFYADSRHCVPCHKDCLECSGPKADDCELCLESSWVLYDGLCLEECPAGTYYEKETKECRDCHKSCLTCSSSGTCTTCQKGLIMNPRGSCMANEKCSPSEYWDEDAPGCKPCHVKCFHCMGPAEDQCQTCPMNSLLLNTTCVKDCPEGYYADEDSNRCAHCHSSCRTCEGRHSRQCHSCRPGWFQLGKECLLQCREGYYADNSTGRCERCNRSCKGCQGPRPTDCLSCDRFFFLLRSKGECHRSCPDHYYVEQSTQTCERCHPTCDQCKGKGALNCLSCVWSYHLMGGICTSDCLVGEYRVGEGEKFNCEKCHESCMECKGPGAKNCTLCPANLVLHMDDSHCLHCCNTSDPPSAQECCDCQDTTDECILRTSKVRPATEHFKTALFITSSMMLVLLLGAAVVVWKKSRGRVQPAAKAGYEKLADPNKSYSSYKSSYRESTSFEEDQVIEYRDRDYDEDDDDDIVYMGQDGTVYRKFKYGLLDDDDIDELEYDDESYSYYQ
T1 sequence (P09958 whole entry): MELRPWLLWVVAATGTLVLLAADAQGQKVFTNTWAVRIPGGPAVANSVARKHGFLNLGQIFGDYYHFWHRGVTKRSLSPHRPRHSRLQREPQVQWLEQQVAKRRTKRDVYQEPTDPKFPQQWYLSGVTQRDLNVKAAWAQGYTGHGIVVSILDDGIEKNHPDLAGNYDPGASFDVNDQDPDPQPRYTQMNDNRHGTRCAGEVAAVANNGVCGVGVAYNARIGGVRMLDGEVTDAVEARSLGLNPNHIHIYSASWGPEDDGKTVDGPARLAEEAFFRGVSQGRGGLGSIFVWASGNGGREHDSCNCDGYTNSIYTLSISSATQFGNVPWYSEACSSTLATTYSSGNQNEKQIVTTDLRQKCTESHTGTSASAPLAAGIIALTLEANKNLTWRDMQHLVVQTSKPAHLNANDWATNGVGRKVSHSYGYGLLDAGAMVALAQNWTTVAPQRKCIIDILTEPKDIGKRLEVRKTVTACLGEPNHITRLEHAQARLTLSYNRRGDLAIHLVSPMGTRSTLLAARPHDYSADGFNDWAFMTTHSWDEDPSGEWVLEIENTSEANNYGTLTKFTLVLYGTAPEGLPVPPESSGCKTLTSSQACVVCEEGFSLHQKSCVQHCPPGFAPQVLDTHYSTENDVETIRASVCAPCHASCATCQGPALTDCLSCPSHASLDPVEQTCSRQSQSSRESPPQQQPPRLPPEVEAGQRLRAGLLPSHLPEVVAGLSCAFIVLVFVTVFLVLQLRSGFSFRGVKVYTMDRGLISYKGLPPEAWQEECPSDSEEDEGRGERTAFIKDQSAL

| SMILES | Ki (Furin [1]) [nM] | Ratio Ki (Furin [2]) | half-life [3] [s] | remaining at 2 min [4] [%] | inhibition [5] | inhibition [6] | inhibition [7] | t1/2 ([3]; mouse) [s] |
| --- | --- | --- | --- | --- | --- | --- | --- | --- |
| CC(=O)N[C@@H](CCCNC(=N)N)C(=O)N[C@@H](C)C(=O)N[C@@H](CCCNC(=N)N)C(=O)N[C@H](C(=O)N[C@@H](CCCNC(=N)N)C(=O)N[C@@H](CCCCN)C(=O)N[C@@H](CCCCN)C(=O)N[C@@H](CCCNC(=N)N)C(=O)N[C@H](C(N)=O)[C@@H](C)O)C(C)C | 7 | 2 |  |  |  |  |  |  |
| CC[C@H](C)[C@H](NC(=O)[C@H](CCCNC(=N)N)NC(=O)[C@H](C)NC(=O)[C@@H]1CCCN1C(C)=O)C(=O)N[C@@H](CCCNC(=N)N)C(=O)N[C@@H](CCCCN)C(=O)N[C@@H](CCCCN)C(=O)N[C@@H](CCCNC(=N)N)C(=O)N[C@H](C(N)=O)[C@@H](C)O (Ac-PARIRKKRT-NH2) | 8 |  | 44.4 | 15 |  |  |  |  |
| CC(=O)N[C@@H](CCCNC(=N)N)C(=O)N[C@@H](C)C(=O)N[C@@H](CCCNC(=N)N)C(=O)N[C@@H](Cc1ccccc1)C(=O)N[C@@H](CCCNC(=N)N)C(=O)N[C@@H](CCCCN)C(=O)N[C@@H](CCCCN)C(=O)N[C@@H](CCCNC(=N)N)C(=O)N[C@H](C(N)=O)[C@@H](C)O | 21 |  | 19.2 |  | Active | Active | inactive |  |
| CC[C@H](C)[C@H](NC(=O)[C@H](CCCNC(=N)N)NC(=O)[C@H](C)NC(=O)[C@H](CCCNC(=N)N)NC(C)=O)C(=O)N[C@@H](CCCNC(=N)N)C(=O)N[C@@H](CCCCN)C(=O)N[C@@H](CCCCN)C(=O)N[C@@H](CCCNC(=N)N)C(=O)N[C@H](C(N)=O)[C@@H](C)O | 6 | 2 |  |  | Active | Active | inactive |  |
| CC(=O)N[C@@H](CCCNC(=N)N)C(=O)N[C@@H](C)C(=O)N[C@@H](CCCNC(=N)N)C(=O)N[C@@H](CCCCN)C(=O)N[C@@H](CCCNC(=N)N)C(=O)N[C@@H](CCCCN)C(=O)N[C@@H](CCCCN)C(=O)N[C@@H](CCCNC(=N)N)C(=O)N[C@H](C(N)=O)[C@@H](C)O | 7 | 2 |  |  |  |  |  |  |
| CC(=O)N[C@@H](CCCNC(=N)N)C(=O)N[C@@H](C)C(=O)N[C@@H](CCCNC(=N)N)C(=O)N[C@@H](CCCNC(=N)N)C(=O)N[C@@H](CCCNC(=N)N)C(=O)N[C@@H](CCCCN)C(=O)N[C@@H](CCCCN)C(=O)N[C@@H](CCCNC(=N)N)C(=O)N[C@H](C(N)=O)[C@@H](C)O | 15 |  |  |  | Active | Active | inactive | 212 |
| CC[C@H](NC(=O)[C@H](CCCNC(=N)N)NC(=O)[C@H](C)NC(=O)[C@H]1CCCN1C(C)=O)C(=O)N[C@@H](CCCNC(=N)N)C(=O)N[C@@H](CCCCN)C(=O)N[C@@H](CCCCN)C(=O)N[C@@H](CCCNC(=N)N)C(=O)N[C@H](C(N)=O)[C@@H](C)O | 11 |  | 66.6 | 25 |  |  |  |  |
| CC(=O)N[C@@H](CCCNC(=N)N)C(=O)N[C@@H](C)C(=O)N[C@@H](CCCNC(=N)N)C(=O)N[C@@H](CC(N)=O)C(=O)N[C@@H](CCCNC(=N)N)C(=O)N[C@@H](CCCCN)C(=O)N[C@@H](CCCCN)C(=O)N[C@@H](CCCNC(=N)N)C(=O)N[C@H](C(N)=O)[C@@H](C)O | 18 |  |  |  | Active | Active | inactive |  |
